Reference: ChEMBL document CHEMBL5715946 (Chem Biol, 2010)
Each block holds one compound with its values, some of them ahead of it. Active and inactive are the calls of the source. The calls are words filed in the database; no cut-off is given here.

Tests used:
[1] = target: Macrophage migration inhibitory factor (Rattus norvegicus) (UniProt P30904); assay: Inhibition of recombinant rat MIF expressed in Escherichia coli BL21 (DE3) assessed as reduction in tautomerase activity at 30 uM using L-dopachrome carboxy-methyl ester as substrate by spectrophotometry relative to control
Outline: (§1)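 Purified recombinant rat MIF tautomerase assayed with purified L-dopachrome carboxy-methyl ester as substrate in pH 6.0 buffer; rate taken over the initial 30 s. Mean ± SD, n = 4.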
Target sequence in this assay (P30904 2-115 limits assumed): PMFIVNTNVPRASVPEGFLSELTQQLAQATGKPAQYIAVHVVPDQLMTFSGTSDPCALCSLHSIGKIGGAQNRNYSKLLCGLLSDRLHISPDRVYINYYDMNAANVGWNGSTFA

[2] = test system: Antioxidant response element; assay: Induction of rat ARE activity expressed in rat H9c2 cells assessed as increase in ARE luciferase activity measured after 24 hrs by steady-glo luciferase Assay; type: cell-based
Outline: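 H9c2 cells transiently transfected with pGL3-ARE-Luc or pGL3-mARE-Luc, compound exposure 24 hr, luciferase read by Steady-Glo. MEC2.0 is the concentration giving a doubling of luciferase activity. Mean ± SD, n = 4.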

[3] = target: Macrophage migration inhibitory factor (Rattus norvegicus) (UniProt P30904); assay: Inhibition of [3H]-BTZO-1 binding to recombinant rat C-terminal His-tagged MIF expressed in Escherichia coli BL21 (DE3) at 100 uM measured after 3 hrs by SPA relative to control
Target sequence in this assay (P30904 whole entry, looked up): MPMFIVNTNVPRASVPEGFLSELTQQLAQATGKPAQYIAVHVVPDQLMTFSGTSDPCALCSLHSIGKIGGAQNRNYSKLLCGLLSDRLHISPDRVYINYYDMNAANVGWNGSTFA

[4] = target: Macrophage migration inhibitory factor (Rattus norvegicus, UniProt P30904); assay: Inhibition of recombinant rat MIF expressed in Escherichia coli BL21 (DE3) assessed as reduction in tautomerase activity using L-dopachrome carboxy-methyl ester as substrate by spectrophotometry; outline: as §1
[5] = target: Macrophage migration inhibitory factor (Rattus norvegicus) (UniProt P30904); assay: Inhibition of [3H]-BTZO-1 binding to recombinant rat C-terminal His-tagged MIF expressed in Escherichia coli BL21 (DE3) measured after 3 hrs by SPA
Target sequence in this assay (P30904 whole entry, looked up): as above

[6] = target: Macrophage migration inhibitory factor (Rattus norvegicus) (UniProt P30904); assay: Binding affinity to recombinant rat MIF expressed in Escherichia coli BL21 (DE3) by chromatography
Target sequence in this assay (P30904 2-115 limits assumed): as the sequence (P30904 2-115 limits assumed) above

Cardiac muscle cell = assay: Cytoprotective activity against serum deprivation-induced neonatal Wistar rat cardiomyocyte death assessed as increase in cell viability measured after 4 days by WST-8 assay; type: functional; details: time 4 day
Outline: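 Primary neonatal rat cardiomyocytes were isolated by proteinase digestion, with preplating to remove adherent non-myocytes. Death was induced by serum deprivation at low density (3×10^5 cells/ml) for 4 days with compound present. Viability was read by WST-8. MEC1.5 is the concentration giving a 50% rise in viability. n = 3.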

[7] = test system: Antioxidant response element; assay: Induction of ARE activity in serum-deprived neonatal Wistar rat cardiomyocytes assessed as increase in HO-1 mRNA level up to 3 uM measured after 24 hrs by RT-qPCR analysis; type: cell-based; details: Cardiomyocyte
Outline: (§2)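 Neonatal rat cardiomyocytes exposed to samples or vehicle in M-199 with 1% penicillin-streptomycin, no serum, for 24 hr. GST Ya and HO-1 mRNA measured by real-time qPCR (mean ± SD, n = 3); protein by western blot with β-actin as control.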

Rattus norvegicus [8] = assay: (§3) Cardioprotective effect against ischemia reperfusion injury in Wistar rat myocardial infarction model assessed as area at risk at 10 mg/kg, ip administered 1 hr prior to LAD occlusion and 2 and 8 hr after reperfusion and measured after 24 hrs by Evans blue dye based assay (reference value: 46 +/- 3%); type: functional; details: time 25 hrs
Outline: (§4)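 Anaesthetized rats; LAD coronary occlusion 25 min followed by 24 hr reperfusion. Compound 10 mg/kg i.p. given 1 hr before occlusion and 2 and 8 hr after reperfusion; vehicle controls, n = 13. Area at risk given as % of LV, infarct size as % of area at risk. Mean ± SEM.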

[9] = test system: Antioxidant response element; assay: Induction of ARE activity in serum-deprived neonatal Wistar rat cardiomyocytes assessed as increase in GST Ya mRNA level up to 3 uM measured after 24 hrs by RT-qPCR analysis; type: cell-based; details: Cardiomyocyte; outline: as §2
Rattus norvegicus [10] = assay: as §3, with “reduction in infarct size” for “area at risk”, “relative to control” for “(reference value: 46 +/- 3%)”; type: functional; design: scale not given: the % may be the effect or the level left; details: time 25 hrs; outline: as §4
[11] = test system: Antioxidant response element; assay: Induction of ARE activity in serum-deprived neonatal Wistar rat cardiomyocytes assessed as increase in GST Ya expression up to 400 nM measured after 24 hrs by Western blot analysis; type: cell-based; details: Cardiomyocyte; outline: as §2
[12] = test system: Antioxidant response element; assay: Induction of ARE activity in serum-deprived neonatal Wistar rat cardiomyocytes assessed as increase in HO-1 expression up to 400 nM measured after 24 hrs by Western blot analysis; type: cell-based; details: Cardiomyocyte; outline: as §2
[13] = target: Macrophage migration inhibitory factor (Rattus norvegicus) (UniProt P30904); assay: Binding affinity to MIF in Wistar rat isolated heart by chromatography; type: tissue-based
Target sequence in this assay (P30904 2-115 limits assumed): as above

[14] = test system: Antioxidant response element; assay: Induction of rat ARE activity expressed in MIF-stimulated rat H9c2 cells assessed as increase in ARE luciferase activity at 1 uM measured after 24 hrs by steady-glo luciferase Assay; type: cell-based
Outline: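 H9c2 cells transiently transfected with pGL3-ARE-Luc (rat GST Ya ARE) or mutant-ARE control plasmid, then treated with rMIF with or without 1 μM compound for 24 hr. Luciferase by Steady-Glo; mean ± SD, n = 4.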

[15] = target: Macrophage migration inhibitory factor (Rattus norvegicus) (UniProt P30904); assay: Induction of MIF-stimulated ARE activity in rat H9c2 cells assessed as increase in HO-1 expression at 3 uM incubated for 6 hrs by RT-qPCR analysis; type: cell-based
Target sequence in this assay (P30904 2-115 limits assumed): as above

[16] = target: Macrophage migration inhibitory factor (Rattus norvegicus) (UniProt P30904); assay: Induction of MIF-stimulated ARE activity in rat H9c2 cells assessed as increase in GST Ya expression at 3 uM incubated for 24 hrs by RT-qPCR analysis; type: cell-based
Target sequence in this assay (P30904 2-115 limits assumed): as above

[17] = target: Macrophage migration inhibitory factor (Rattus norvegicus) (UniProt P30904); assay: Binding affinity to rat C-terminal His-tagged MIF expressed in Escherichia coli BL21 (DE3) by SPR analysis
Outline: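 Sensor chip carrying immobilized BTZO-12; MIF (wild type or point mutants) passed over it and specific binding monitored by surface plasmon resonance.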
Target sequence in this assay (P30904 2-115 limits assumed): as above

[18] = target: Macrophage migration inhibitory factor (Rattus norvegicus) (UniProt P30904); assay: Binding affinity to MIF in Wistar rat isolated heart by SPR analysis; type: tissue-based
Outline: (§5)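 BTZO-12-type sensor chip probed with rat heart protein; bound protein recovered by microrecovery elution, then identified by silver staining and by western blot with anti-MIF antibody.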

[19] = target: Macrophage migration inhibitory factor (Rattus norvegicus) (UniProt P30904); assay: Binding affinity to MIF in Wistar rat isolated heart by Western blot analysis; type: tissue-based; outline: as §5
[20] = target: Macrophage migration inhibitory factor (Rattus norvegicus) (UniProt P30904); assay: Binding affinity to MIF in Wistar rat isolated heart by silver staining based assay; type: tissue-based; outline: as §5

Chain of Macrophage migration inhibitory factor (P30904 2-115 limits assumed): as above

- inhibition [1]: 30%
- inhibition [3]: 12%
- IC50 [4]: 68 µM
SMILES: COC(=O)CC1CC(c2ccc(O)cc2)=NO1 (stereo not drawn)
- MEC2 [2]: > 30 µM

- IC50 [5]: 3.6 µM
- IC50 [4]: 3.7 µM
SMILES: CCCCC/C=C/C=C1/C(=O)C=C[C@@H]1C/C=C\CCCC(=O)O
- MEC2 [2]: 7.3 µM

SMILES: Cc1cc(C)c2sc(-c3cccc(CCCOCCC(=O)O)n3)nc(=O)c2c1
- MEC2 [2]: > 10 µM
- Activity [6]: inactive
- MEC1.5 (Cardiac muscle cell): >1000 nM

SMILES: O=C(O)CCOCCCc1cccc(-c2nc(=O)c3cccnc3s2)n1
- MEC2 [2]: > 10 µM
- Activity [6]: inactive
- MEC1.5 (Cardiac muscle cell): >1000 nM

SMILES: O=C(O)CCc1cccc(-c2nc(=O)c3ccccc3s2)n1
- inhibition [1]: 14%
- Activity [7]: Active
- Activity (Rattus norvegicus [8]): 48%
- Activity [2]: Dose-Dependent Effect
- MEC2 [2]: 2.3 µM
- Activity [9]: Active
- Activity (Rattus norvegicus [10]): 45%
- Activity [11]: Active
- Activity [12]: Active
- MEC1.5 (Cardiac muscle cell): 39 nM

SMILES: O=C(O)CCOCCCc1cccc(-c2nc(=O)c3ccccc3s2)n1
- MEC2 [2]: 2.2 µM
- Activity [13]: Active
- Activity [6]: Active
- MEC1.5 (Cardiac muscle cell): 53 nM

SMILES: Cc1cc(C)c2sc(-c3ccccn3)nc(=O)c2c1
- MEC2 [2]: > 10 µM
- MEC1.5 (Cardiac muscle cell): >1000 nM

SMILES: O=C(O)CCOCCCc1ccc(-c2nc(=O)c3ccccc3s2)nc1
- MEC2 [2]: 1.6 µM
- Activity [13]: Active
- Activity [6]: Active
- MEC1.5 (Cardiac muscle cell): 39 nM

SMILES: O=c1nc(-c2ccccn2)sc2ncccc12
- inhibition [1]: 5%
- MEC2 [2]: > 10 µM
- MEC1.5 (Cardiac muscle cell): >1000 nM

SMILES: Cc1cccc2c(=O)nc(-c3ccccn3)sc12
- inhibition [1]: 6%
- MEC2 [2]: > 10 µM
- Activity [14]: inactive
- Activity [15]: inactive
- Activity [16]: inactive
- Activity [11]: inactive
- Activity [12]: inactive
- MEC1.5 (Cardiac muscle cell): >1000 nM

SMILES: O=C(O)CCOCCCc1cccc(C2NC(=O)c3ccccc3S2)n1 (stereo not drawn)
- MEC2 [2]: > 10 µM
- Activity [6]: inactive
- MEC1.5 (Cardiac muscle cell): >1000 nM

SMILES: O=c1nc(-c2cccnc2)sc2ccccc12
- inhibition [1]: 12%
- MEC2 [2]: 0.8 µM
- MEC1.5 (Cardiac muscle cell): 39 nM

SMILES: C[S@+]([O-])CCCCN=C=S
- MEC2 [2]: 4.4 µM

- Activity [17]: inactive
- Activity [18]: inactive
SMILES: Cc1cccc2c(=O)nc(-c3cccc(C(=O)NCCCCCCN)n3)sc12
- MEC2 [2]: > 10 µM

- Activity [19]: Active
- Activity [17]: Active
- Activity [18]: Active
- Activity [20]: Active
SMILES: NCCCCCCNC(=O)c1cccc(-c2nc(=O)c3ccccc3s2)n1
- MEC2 [2]: 1.1 µM

SMILES: O=C1NC(c2ccccn2)Sc2ccccc21 (stereo not drawn) [BTZO-4]
- inhibition [1]: 3%
- MEC2 [2]: > 10 µM
- MEC1.5 (Cardiac muscle cell): >1000 nM

- IC50 [5]: 1.1 µM
- IC50 [4]: > 30 µM
SMILES: CC(C)(C)c1cc(O)ccc1O [E319]
- MEC2 [2]: 5.7 µM

SMILES: C[S@@+]([O-])CCCCN=C=S [L-SULFORAPHANE]
- IC50 [5]: 25 µM
- IC50 [4]: 4.4 µM

SMILES: Cc1c(C)c2c(c(C)c1O)CCC(C)(C(=O)O)O2 (stereo not drawn) [TROLOX]
- MEC1.5 (Cardiac muscle cell): 160000 nM
